In ChEMBL document CHEMBL4265933, “Rationally designed divalent caffeic amides inhibit amyloid-β fibrillization, induce fibril dissociation, and ameliorate cytotoxicity” (Eur J Med Chem, 2018):
Calls of active or inactive are those of the source. The rule behind the calls is not given here.

What was measured:
[1] = target: T1, Amyloid-beta precursor protein (Homo sapiens, UniProt P05067); experiment: Inhibition of amyloid beta (1 to 42) (unknown origin) assessed as fibril formation at 10 uM incubated with agitation for 1 min every hr measured over 80 hrs by thioflavin-T assay relative to control; design: scale not given: the % may be the effect or the level left
T1 sequence (P05067 whole entry): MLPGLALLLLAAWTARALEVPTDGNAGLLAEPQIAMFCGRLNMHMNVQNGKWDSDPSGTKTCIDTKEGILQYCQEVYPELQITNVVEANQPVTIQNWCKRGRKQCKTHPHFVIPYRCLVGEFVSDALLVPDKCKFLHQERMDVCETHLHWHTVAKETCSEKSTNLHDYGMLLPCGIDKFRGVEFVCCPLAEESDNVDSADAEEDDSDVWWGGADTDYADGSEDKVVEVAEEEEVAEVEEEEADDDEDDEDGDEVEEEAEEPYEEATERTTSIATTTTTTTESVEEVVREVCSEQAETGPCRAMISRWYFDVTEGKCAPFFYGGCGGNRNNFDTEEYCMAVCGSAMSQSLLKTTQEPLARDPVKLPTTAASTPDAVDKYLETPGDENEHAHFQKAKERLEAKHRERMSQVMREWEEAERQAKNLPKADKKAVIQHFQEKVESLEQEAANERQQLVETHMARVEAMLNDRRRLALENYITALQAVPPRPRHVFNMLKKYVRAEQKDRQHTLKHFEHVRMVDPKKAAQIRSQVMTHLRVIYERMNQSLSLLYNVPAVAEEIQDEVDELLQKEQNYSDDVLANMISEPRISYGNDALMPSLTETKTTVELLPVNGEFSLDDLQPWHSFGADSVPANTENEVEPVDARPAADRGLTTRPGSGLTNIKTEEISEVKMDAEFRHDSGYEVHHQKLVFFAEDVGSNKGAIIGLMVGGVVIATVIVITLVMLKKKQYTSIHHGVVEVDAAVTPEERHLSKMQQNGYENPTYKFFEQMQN

[2] = target: T1, Amyloid-beta precursor protein; experiment: Inhibition of amyloid beta (1 to 42) fibrillization (unknown origin) at 12.5 to 25 uM incubated with agitation for 1 min every hr measured over 80 hrs by transmission electron microscopy
Procedure, shortened: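 End-point Aβ(1–42) products after 80 h ThT incubation (50 µM peptide, 37 °C) with 12.5 or 25 µM compound were applied to Formvar carbon-coated copper grids for 5 min. Grids were water-washed and stained with 2% uranyl acetate. Imaging was by TEM at 120 kV.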

[3] = test system: SH-SY5Y; experiment: Neuroprotective activity against amyloid beta (1 to 42 residues) induced cytotoxicity in human SH-SY5Y cells assessed as protection against amyloid beta (1 to 42 residues) induced decrease in cell viability at 0.01 uM after 24 hrs by LDH assay relative to control; format: functional
Procedure, shortened: (§1)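 SH-SY5Y cells (DMEM/F12, 5% FBS, 37 °C, 5% CO2) were seeded at 10,000 cells/well for 24 h, then switched to serum-free medium. Cells received 10 µL end-point Aβ(1–42) ThT-assay product (peptide co-incubated with compound) for 24 h. Cleared medium was incubated with LDH substrate 30 min at room temperature, dark, and read at 490 nm. Cell-free background was subtracted; 2% Triton X-100 lysis set 100% cytotoxicity. Triplicate.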

[4] = test system: SH-SY5Y; experiment: Neuroprotective activity against amyloid beta (1 to 42 residues) induced cytotoxicity in human SH-SY5Y cells assessed as protection against amyloid beta (1 to 42 residues) induced decrease in cell viability after 24 hrs by LDH assay; format: functional, cell-based; procedure, shortened: as §1
[5] = test system: Caenorhabditis elegans; experiment: Protection against amyloid beta aggregation-induced paralysis in Caenorhabditis elegans CL4176 assessed as median survival time of worms at 40 uL pretreated with compound at 16 degC for 20 hrs followed by raising temperature to 25 degC (reference value: 42.2 hrs); format: functional
[6] = target: T1, Amyloid-beta precursor protein; experiment: Inhibition of amyloid beta (1 to 42) fibrillization (unknown origin) incubated with agitation for 1 min every hr measured over 80 hrs by thioflavin-T assay
[7] = test system: SH-SY5Y; experiment: Neuroprotective activity against amyloid beta (1 to 42 residues) induced cytotoxicity in human SH-SY5Y cells assessed as protection against amyloid beta (1 to 42 residues) induced decrease in cell viability at 25 uM after 24 hrs by LDH assay relative to control; format: functional; procedure, shortened: as §1
[8] = target: T1, Amyloid-beta precursor protein; experiment: Inhibition of amyloid beta (1 to 42) (unknown origin) assessed as fibril formation at 100 uM incubated with agitation for 1 min every hr measured over 80 hrs by thioflavin-T assay relative to control; design: scale not given: the % may be the effect or the level left
Procedure, shortened: (§2)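 Synthetic Aβ(1–42) taken up in DMSO, diluted to 50 μM in 20 mM PB pH 7.4 (final DMSO 1.5%) with 5 μM ThT, compound 0.01–100 μM. Incubated at 37 °C with 1 min agitation hourly for 80 h. ThT read at ex 442/em 485 nm. The 80 h signal, buffer-subtracted, normalized to Aβ alone. Independent triplicates, SEM; IC50 fitted to Y=100/(1+10^(X−LogIC50)).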

[9] = target: T1, Amyloid-beta precursor protein; experiment: Disaggregation of amyloid beta (1 to 42 residues) (unknown origin) preformed fibrils at 100 uM measured immediately by transmission electron microscopy
Procedure, shortened: (§3)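 Aβ(1–42) made by Fmoc solid-phase synthesis and HPLC-purified. Fibrils preformed by dissolving 0.1 mg peptide in DMSO, diluting in 20 mM PB pH 7.4, and shaking for at least 4 days. Fibrils mixed with compound (100 μM), sampled at time 0 or after 14 days, placed on carbon-coated grids, stained with 2% uranyl acetate and imaged by TEM at 120 kV.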

[10] = target: T1, Amyloid-beta precursor protein; experiment: Inhibition of amyloid beta (1 to 42) (unknown origin) assessed as fibril formation up to 100 uM incubated with agitation for 1 min every hr measured over 80 hrs by thioflavin-T assay
Procedure, shortened: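 Synthetic Aβ(1–42) was dissolved in DMSO and diluted to 50 µM in 20 mM phosphate buffer, pH 7.4 (1.5% final DMSO), with 5 µM ThT. Compound was added at 0.01–100 µM and samples were held at 37 °C, agitated 1 min hourly. Fluorescence (ex 442, em 485 nm) was read over 80 h. Background-subtracted 80 h signal was normalized to Aβ alone and fit to Y=100/(1+10^(X−LogIC50)). Triplicate, SEM.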

[11] = target: T1, Amyloid-beta precursor protein; experiment: Disaggregation of amyloid beta (1 to 42 residues) (unknown origin) preformed fibrils incubated with agitation for 1 min every hr measured over 80 hrs by thioflavin-T assay
Procedure, shortened: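 Preformed Aβ(1–42) fibrils (25 μM; peptide in DMSO diluted into 20 mM PB pH 7.4, shaken at least 4 days) mixed with compound at 0–100 μM and 5 μM ThT. Incubated at 37 °C with 1 min agitation hourly. Fluorescence read at ex 442/em 485 nm, buffer background subtracted. Final signal normalized to fibrils alone; triplicate; IC50 fitted to Y=100/(1+10^(X−LogIC50)).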

[12] = test system: SH-SY5Y; experiment: Neuroprotective activity against preformed amyloid beta (1 to 42 residues) fibril induced cytotoxicity in human SH-SY5Y cells assessed as protection against amyloid beta (1 to 42 residues) induced cell viability at 50 uM after 24 hrs by LDH assay (reference value: 17%); format: functional
Procedure, shortened: (§4)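 Preformed fibrils: 0.1 mg Aβ(1–42) in 6 µL DMSO was diluted into 880 µL 20 mM PB pH 7.4 and shaken ≥4 days. Fibrils were then held with 0, 25, 50 or 100 µM compound. SH-SY5Y cells in serum-free medium received 10 µL sample for 24 h. LDH release was read at 490 nm, background-subtracted, and normalized to 2% Triton X-100 lysis as 100%.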

[13] = target: T1, Amyloid-beta precursor protein; experiment: Disaggregation of amyloid beta (1 to 42 residues) (unknown origin) preformed fibrils up to 100 uM measured on day 14 by Western blot analysis
Procedure, shortened: (§5)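 Preformed Aβ(1–42) fibrils incubated with compound at 0, 25, 50 or 100 μM for 0 or 14 days. Samples (20 μL plus SDS sample buffer) run on native 13% Tris-tricine gel without SDS, transferred to nitrocellulose at 250 mA for 75 min at 4 °C, blocked in 5% milk, probed with 4G8 and 6E10 plus anti-mouse IgG, ECL detection.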

[14] = target: T1, Amyloid-beta precursor protein; experiment: Disaggregation of amyloid beta (1 to 42 residues) (unknown origin) preformed fibrils at 100 uM measured on day 14 by transmission electron microscopy; procedure, shortened: as §3
[15] = target: T1, Amyloid-beta precursor protein; experiment: Inhibition of amyloid beta (1 to 42) (unknown origin) assessed as fibril formation at 3.1 uM incubated with agitation for 1 min every hr measured over 80 hrs by thioflavin-T assay relative to control; design: scale not given: the % may be the effect or the level left; procedure, shortened: as §2
[16] = target: T1, Amyloid-beta precursor protein; experiment: Disaggregation of amyloid beta (1 to 42 residues) (unknown origin) preformed fibrils up to 100 uM measured immediately by Western blot analysis; procedure, shortened: as §5
[17] = target: T1, Amyloid-beta precursor protein; experiment: Inhibition of amyloid beta (1 to 42) (unknown origin) assessed as fibril formation at 25 uM incubated with agitation for 1 min every hr measured over 80 hrs by thioflavin-T assay relative to control; design: scale not given: the % may be the effect or the level left; procedure, shortened: as §2
[18] = test system: Caenorhabditis elegans; experiment: Protection against amyloid beta aggregation-induced paralysis in Caenorhabditis elegans CL4176 assessed as survival rate of worms at 40 uL pretreated with compound at 16 degC for 20 hrs followed by raising temperature to 25 degC and measured at 26 hrs relative to control; format: functional
Procedure, shortened: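 About 130 eggs of transgenic C. elegans CL4176 (muscle myo-3p::Aβ(1–42)) were grown at 16 °C on NGM plates with E. coli OP50. Plates were pretreated with 40 µL of a 6.27 mM compound solution; nematode growth medium served as buffer control. Temperature was raised to 25 °C at L4. Unparalysed worms (~100–130 per condition) were counted every 2 h. Five trials.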

[19] = test system: SH-SY5Y; experiment: Neuroprotective activity against preformed amyloid beta (1 to 42 residues) fibril induced cytotoxicity in human SH-SY5Y cells assessed as protection against amyloid beta (1 to 42 residues) induced cell viability at 100 uM after 24 hrs by LDH assay (reference value: 17%); format: functional; procedure, shortened: as §4
[20] = test system: SH-SY5Y; experiment: Neuroprotective activity against preformed amyloid beta (1 to 42 residues) fibril induced cytotoxicity in human SH-SY5Y cells assessed as protection against amyloid beta (1 to 42 residues) induced decrease in cell viability at 25 uM after 24 hrs by LDH assay; format: functional, cell-based; procedure, shortened: as §4

Structure (SMILES): C#CCCCNC(=O)/C=C/c1ccc(O)c(O)c1
- Activity [1]: 135%

Structure (SMILES): O=C(/C=C/c1ccc(O)c(O)c1)NCCOCCOCCOCCNC(=O)/C=C/c1ccc(O)c(O)c1
- Activity [1]: 79.4%
- inhibition [2]: inactive

Structure (SMILES): O=C(/C=C/c1ccc(O)c(O)c1)NCc1cn(Cc2ccc(Cn3cc(CNC(=O)/C=C/c4ccc(O)c(O)c4)nn3)cc2)nn1
- Activity [1]: 76.5%

Structure (SMILES): O=C(/C=C/c1ccc(O)c(O)c1)O[C@H](Cc1ccc(O)c(O)c1)C(=O)O
- Activity [1]: 79.1%

Structure (SMILES): COc1cc(/C=C/C(=O)CC(=O)/C=C/c2ccc(O)c(OC)c2)ccc1O [CURCUMIN]
- Activity [3]: inactive
- Activity [4]: Dose-dependent effect
- MST [5]: 25.7 h
- inhibition [6]: Dose-dependent effect
- Activity [7]: 20%
- inhibition [2]: Active

Structure (SMILES): O=C(O)/C=C/c1ccc(O)c(O)c1 [CAFFEIC ACID]
- Activity [3]: 5%
- Activity [4]: Dose-dependent effect
- MST [5]: 26.3 h
- IC50 [6]: 15.6 µM
- inhibition [6]: Dose-dependent effect
- Activity [7]: 20%
- Activity [1]: 91.2%
- inhibition [2]: Active

Structure (SMILES): O=C(/C=C/c1ccc(O)c(O)c1)NCCCNC(=O)/C=C/c1ccc(O)c(O)c1
- Activity [3]: 19%
- Activity [4]: Dose-dependent effect
- Activity [8]: 1%
- MST [5]: 27.3 h
- Activity [9]: inactive
- IC50 [6]: 4.9 µM
- inhibition [6]: Dose-dependent effect
- Activity [7]: 34%
- inhibition [10]: Active
- Activity [11]: Dose-dependent effect
- IC50 [11]: 4.2 µM
- Activity [1]: 52.9%
- Activity [12]: 12%
- inhibition [2]: Active
- Activity [13]: Active
- Activity [14]: Active
- Activity [15]: 60%
- Activity [16]: inactive
- Activity [17]: 8%
- fold change (FC) [18]: 2.5
- Activity [19]: 9%
- Activity [20]: inactive

Structure (SMILES): C#CCCCCNC(=O)/C=C/c1ccc(O)c(O)c1
- Activity [1]: 67.6%

Structure (SMILES): O=C(/C=C/c1ccc(O)c(O)c1)NCCOCCOCCOCCOCCNC(=O)/C=C/c1ccc(O)c(O)c1
- Activity [1]: 61.8%
- inhibition [2]: inactive

Structure (SMILES): O=C(/C=C/c1ccc(O)c(O)c1)NCCOCCOCCNC(=O)/C=C/c1ccc(O)c(O)c1
- Activity [1]: 64.7%
- inhibition [2]: inactive

Structure (SMILES): C#CCNC(=O)[C@@H](Cc1ccc(O)c(O)c1)OC(=O)/C=C/c1ccc(O)c(O)c1
- Activity [1]: 107%

Structure (SMILES): O=C(/C=C/c1ccc(O)c(O)c1)NCCOCCOCCOCCOCCOCCNC(=O)/C=C/c1ccc(O)c(O)c1
- Activity [1]: 67.6%
- inhibition [2]: inactive

Structure (SMILES): O=C(/C=C/c1ccc(O)c(O)c1)NCc1cn(Cc2ccc(-c3ccc(Cn4cc(CNC(=O)/C=C/c5ccc(O)c(O)c5)nn4)cc3)cc2)nn1
- Activity [1]: 88.2%

Structure (SMILES): O=C(/C=C/c1ccc(O)c(O)c1)CC(=O)/C=C/c1ccc(O)c(O)c1
- Activity [1]: 11.5%

Structure (SMILES): O=C(/C=C/c1ccc(O)c(O)c1)NCCCCc1cn(Cc2ccc(-c3ccc(Cn4cc(CCCCNC(=O)/C=C/c5ccc(O)c(O)c5)nn4)cc3)cc2)nn1
- Activity [1]: 61.8%

Structure (SMILES): C#CCNC(=O)/C=C/c1ccc(O)c(O)c1
- Activity [1]: 79.4%

Structure (SMILES): O=C(/C=C/c1ccc(O)c(O)c1)NCCCc1cn(Cc2ccc(-c3ccc(Cn4cc(CCCNC(=O)/C=C/c5ccc(O)c(O)c5)nn4)cc3)cc2)nn1
- Activity [1]: 112%

Structure (SMILES): O=C(/C=C/c1ccc(O)c(O)c1)O[C@H](Cc1ccc(O)c(O)c1)C(=O)NCc1cn(Cc2ccc(-c3ccc(Cn4cc(CNC(=O)[C@@H](Cc5ccc(O)c(O)c5)OC(=O)/C=C/c5ccc(O)c(O)c5)nn4)cc3)cc2)nn1
- Activity [1]: 65.1%
